In the library only some 4.3% were active in any assay of this set; here they are far more common.
MC4R barr agon = agonists of human melanocortin 4 receptor (MC4R) beta-arrestin; P32245; actives 0.98% (n = 360,000); activation, % at 8.9 µM; U2OS MC4R beta-arrestin complementation, luminescence; percent of melanotan II response, DMSO zero;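 active = activation above a per-plate cutoff, the mean activation of sample wells on that plate plus 3 SD, cut at about 8% in these data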
Target sequence (P32245 whole entry, looked up): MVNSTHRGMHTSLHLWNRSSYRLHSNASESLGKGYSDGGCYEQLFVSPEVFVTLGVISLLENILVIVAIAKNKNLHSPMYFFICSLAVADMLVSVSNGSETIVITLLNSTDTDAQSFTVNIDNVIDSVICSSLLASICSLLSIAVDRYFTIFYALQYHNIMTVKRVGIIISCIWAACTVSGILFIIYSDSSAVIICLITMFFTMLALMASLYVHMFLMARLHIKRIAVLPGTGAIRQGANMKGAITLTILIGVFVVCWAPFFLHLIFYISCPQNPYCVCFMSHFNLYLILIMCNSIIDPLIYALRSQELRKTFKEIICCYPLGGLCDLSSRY
TAAR1 antag = antagonists of human TAAR1 | Q96RJ0 | CHO RD-HGA16 TAAR1, Fluo-8 calcium fluorescence, antagonist | inhibition, % at 3 µM | actives 1.5% (n = 360,000) | AID 624466;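 active = inhibition above a per-plate cutoff, the mean inhibition of test compounds on that plate plus 3 SD, cut at about 49% in these data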;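 note: 0% = DMSO plus EC80 beta-PEA response and 100% = DMSO alone without agonist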
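Test system: CHO RD-HGA16 cells bearing hTAAR1 | Reagent: β-PEA, EC80 | Compound dosing: 3 µM, single point | Schedule: Dye loading 75 min at 37 °C, then 30 min room temperature | Signal: Calcium fluorescence with Fluo-8 | Evaluation: Percent inhibition of PEA-evoked calcium signal, max/basal emission ratio | Control set: DMSO-only wells and EC80 β-PEA-stimulated wells | Repeats: Singlicate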
HTR2A ag = agonists of mouse serotonin 5-HT2A receptor (HTR2A); P35363; CHO-K1 mHTR2A beta-arrestin complementation, luminescence; percent of 30 µM serotonin response; activation, % at 7.6 µM; actives 0.66% (n = 360,000); AID 624169;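 active = activation above a run cutoff, the mean activation of all tested compounds plus 3 SD, cut at about 14% in these data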;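 note: 0% = plate median of compound wells and 100% = 30 µM serotonin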
MC4R antag cAMP = human MC4R antagonism in cAMP assay; MC4R-expressing cells, MTII-stimulated cAMP, LANCE TR-FRET; inhibition, % at 6.5 µM; actives 0.48% (n = 360,000);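 active = inhibition above its plate's cutoff, the mean of tested wells on that plate plus 3 SD, cut at about 29% in these data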;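 note: 0% = Melanotan II alone and 100% = Melanotan II plus saturating MCL0020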
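System – human MC4R-expressing U2OS cells · Also added – Melanotan II · Dosing – one concentration, 6.5 µM nominal · Timing – 30-min compound, 1-h challenge, 1-h detection, room temperature · Measured by – Eu-cAMP/anti-cAMP TR-FRET, emission 671 nm · Replicates – singlicate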
TAAR1 agonist = human TAAR1 agonism; CHO RD-HGA16 TAAR1, Fluo-8 calcium fluorescence; vehicle wells 0%, saturating PEA agonist 100%; Q96RJ0; activation, % at 3 µM; actives 0.99% (n = 360,000);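 active = activation above the mean activation of all test compounds in the run plus 3 SD, cut at about 38% in these data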
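Test system: RD-HGA16 (CHO) cells co-expressing Gα16 and hTAAR1 / Benchmarks: DMSO vehicle as 0%, PEA at EC100 as 100% / Repeats: no replicates (n 1) / Measure: % activation from peak over basal fluorescence ratio, DMSO-to-PEA scaled / Timing: 17-24 h plating, Fluo-8 75 min 37 °C, 30 min RT / Technique: kinetic Fluo-8 calcium fluorescence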
Beta2AR agonist = human beta-2 adrenergic receptor agonism by FAP; actives 0.43% (n = 340,000); P07550; Am2.2-beta2AR cells, FAP receptor internalization, flow cytometry; response, % (test concentration not listed);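 active = response above a set limit, near 3 SD of response in nonfluorescent compounds, cut at about 42% in these data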
MOR ag counter = OPRM1 agonism in mouse HTR2A counterscreen; shares compounds with HTR2A ag; U2OS OPRM1 beta-arrestin PathHunter, luminescence; DMSO 0%, DAMGO 9.3 µM 100%; activation, % at 9.3 µM; actives 5.3% (n = 2,300); AID 624380;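 active = mean activation above the mean of DMSO-only wells plus 3 SD, cut at about 0.5% in these data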
Target sequence (P35372 whole entry, looked up): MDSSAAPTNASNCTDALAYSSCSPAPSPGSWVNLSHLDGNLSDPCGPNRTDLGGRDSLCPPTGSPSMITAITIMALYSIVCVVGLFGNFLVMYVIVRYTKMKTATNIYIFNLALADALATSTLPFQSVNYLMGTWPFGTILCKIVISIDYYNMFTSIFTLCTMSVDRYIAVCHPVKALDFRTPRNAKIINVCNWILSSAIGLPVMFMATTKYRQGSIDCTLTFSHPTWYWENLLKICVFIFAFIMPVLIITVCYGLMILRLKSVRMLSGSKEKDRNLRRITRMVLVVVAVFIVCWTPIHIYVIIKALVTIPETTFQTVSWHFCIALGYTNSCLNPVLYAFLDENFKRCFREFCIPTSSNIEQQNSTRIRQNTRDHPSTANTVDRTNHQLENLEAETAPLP
m5-HT2A ag conf = mouse HTR2A agonism confirmed | shares compounds with HTR2A ag | CHO-K1 PathHunter beta-arrestin recruitment, luminescence; DMSO 0%, 30 µM serotonin 100% | activation, % at 7.6 µM | actives 19% (n = 2,300) | AID 624381;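 active = mean activation across triplicates above the hit threshold derived in the original primary screen, cut at about 15% in these data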
An asterisk follows results filed as active.

What do the screens show for `Cc1ccc(S(=O)(=O)NC(C(=O)Oc2ccc3c(C)c(Cl)c(=O)oc3c2)c2ccccc2)cc1` (configuration not stated)?
MC4R barr agon: -2; TAAR1 antag: 12; HTR2A ag: -1; MC4R antag cAMP: 9; TAAR1 agonist: 5; Beta2AR agonist: 6

How did C[C@H](O)[C@@H]1C(=O)N2CCc3c([nH]c4cccc(-c5ccccc5)c34)[C@@H]2C[C@@H]1N(C)C(=O)OCc1ccccc1 do in these assays?
TAAR1 antag: 22; TAAR1 agonist: 0

What do the screens show for `Oc1c(C(c2ccccc2)N2CCCCC2)ccc2ccccc12` (configuration not stated)?
MC4R barr agon: -2; TAAR1 antag: -8; HTR2A ag: 7; MC4R antag cAMP: 0; TAAR1 agonist: 0

How did OCC1(Cc2ccc(Cl)cc2)CCN(CC2CC=CCC2)CC1 (configuration not stated) do in these assays?
MC4R barr agon: 1; TAAR1 antag: -17; HTR2A ag: 15*; MC4R antag cAMP: 18; TAAR1 agonist: 4; Beta2AR agonist: 14; MOR ag counter: 0; m5-HT2A ag conf: 14

Results for CCC(=O)N1c2ccc(S(=O)(=O)N3CCCC3)cc2CC1C (configuration not stated) ?
MC4R barr agon: -2; TAAR1 antag: -6; HTR2A ag: 15*; MC4R antag cAMP: 6; TAAR1 agonist: 1; Beta2AR agonist: -4; MOR ag counter: 0; m5-HT2A ag conf: 0

What do the screens show for `CCc1nc2ccc(C(=O)NCc3ccccc3OC)cn2c1N(CC)CCOC`?
MC4R barr agon: 1; TAAR1 antag: -1; HTR2A ag: 5; MC4R antag cAMP: -7; TAAR1 agonist: -1

Results for O=C(C1CCC1)N1CCc2cc(S(=O)(=O)NCCN3CCN(c4ccccc4F)CC3)ccc21 ?
MC4R barr agon: -1; TAAR1 antag: 23; HTR2A ag: 15*; MC4R antag cAMP: 0; TAAR1 agonist: 4; Beta2AR agonist: -13; MOR ag counter: 0; m5-HT2A ag conf: 54*

Results for O=C(c1ccc([N+](=O)[O-])s1)N1CCN(c2ncccn2)CC1 ?
MC4R barr agon: -1; TAAR1 antag: 2; HTR2A ag: -1; MC4R antag cAMP: -6; TAAR1 agonist: 0

How did O=C(CCN1C(=O)/C(=C/c2cccs2)SC1=S)Nc1ccc(C(=O)O)c(O)c1 do in these assays?
MC4R barr agon: -4; TAAR1 antag: -7; HTR2A ag: 4; MC4R antag cAMP: -8; TAAR1 agonist: 2; Beta2AR agonist: -1

Results for O=C(c1ccc(N2C(=O)C3C4CC(C(Br)C4Br)C3C2=O)cc1)N1CCCCC1 (configuration not stated) ?
MC4R barr agon: -1; TAAR1 antag: 7; HTR2A ag: 7; MC4R antag cAMP: 7; TAAR1 agonist: 24; Beta2AR agonist: 4

Results for CCCn1c(N)cc(=O)n(CCC)c1=O ?
MC4R barr agon: -4; TAAR1 antag: 0; HTR2A ag: 16*; MC4R antag cAMP: 10; TAAR1 agonist: 3; Beta2AR agonist: -8; MOR ag counter: -1; m5-HT2A ag conf: -5

What do the screens show for `c1cncc(CNc2nc(N3CCOCC3)nc(N3CCOCC3)n2)c1`?
MC4R barr agon: 0; TAAR1 antag: 10; HTR2A ag: 16*; MC4R antag cAMP: 24; TAAR1 agonist: 10; Beta2AR agonist: -12; MOR ag counter: 0; m5-HT2A ag conf: -5

How did CC[C@]1(C(=O)OC)[C@H]2C(=O)N(Cc3ccccc3)C(=O)[C@H]2[C@H]2CN(C)C(=NCc3ccccc3)N21 do in these assays?
MC4R barr agon: 3; HTR2A ag: 21*; MC4R antag cAMP: 3; Beta2AR agonist: -9; MOR ag counter: 0; m5-HT2A ag conf: -2

Results for COc1ccccc1N1CCN(C2CCCN(C(=O)CCc3c(C)noc3C)C2)CC1 (configuration not stated) ?
MC4R barr agon: -1; TAAR1 antag: 12; HTR2A ag: 2; MC4R antag cAMP: 0; TAAR1 agonist: 0; Beta2AR agonist: -5

Results for O=C(Nc1nc2ccccc2s1)c1ccc(N2CCCCC2)c([N+](=O)[O-])c1 ?
MC4R barr agon: -2; TAAR1 antag: 41; HTR2A ag: 49*; MC4R antag cAMP: 8; TAAR1 agonist: 5; Beta2AR agonist: 3; MOR ag counter: -1; m5-HT2A ag conf: 18*

How did COC(=O)[C@]12C[C@H](CC(=O)NCc3cccs3)C(=O)N(CCC3=CCCCC3)C1=C[C@H](COCc1ccccc1)O[C@@H]2C do in these assays?
TAAR1 antag: -6; TAAR1 agonist: -1

How did CCCCN(C(=O)c1cccc2c(=O)c(C)c(-c3ccccc3)oc12)c1ccccc1 do in these assays?
MC4R barr agon: 6; TAAR1 antag: 19; HTR2A ag: 38*; MC4R antag cAMP: 17; TAAR1 agonist: 11; Beta2AR agonist: 23; MOR ag counter: 0; m5-HT2A ag conf: 10

What do the screens show for `CCOC(=O)C1=C(C(=O)OCC)C2N(Cc3ccc(C#N)cc3)c3ccccc3[C@@]23C[C@@H](C(=O)OC)N(S(=O)(=O)c2ccccc2)C3=N1` (some centres not stated)?
TAAR1 antag: -6; TAAR1 agonist: 2

How did CC(C)(C)SC(=O)CC1NS(=O)(=O)OC2CCCCC12 (configuration not stated) do in these assays?
MC4R barr agon: -2; TAAR1 antag: -3; HTR2A ag: 23*; MC4R antag cAMP: 6; TAAR1 agonist: -3; Beta2AR agonist: -8; MOR ag counter: 0; m5-HT2A ag conf: -4

Results for CSc1cccc(NC(=S)NN/C(=N/S(=O)(=O)c2ccccc2)N2CCCC2)c1 ?
TAAR1 antag: 0; TAAR1 agonist: 2

Source: PubChem (several laboratories)
